Measured values pooled from the literature.
Target: cAMP-dependent protein kinase catalytic subunit alpha (PRKACA, Homo sapiens, UniProt P17612)

Structure (SMILES)	test	setting	endpoint	value
Nc1ncnc2occ(-c3ccc(NC(=O)Nc4cc(C(F)(F)F)ccc4F)cc3)c12	enzyme activity, inhibitor	20 µM	remaining activity	12%
N[C@@H]1CCN(c2nccc(-c3cnn4ncccc34)n2)C1	cell-free assay	1 µM	remaining signal	96%
Cc1ccc(NC(=O)c2ccc(C)c(C(F)(F)F)c2)cc1C#Cc1nn(C2CCC(O)CC2)c2ncnc(N)c12 (stereo not drawn)	cell-free assay, inhibitor	10 µM	remaining signal	60%
Cc1cc(NC(=O)c2cccc3cc(-c4cccc5[nH]nc(N)c45)ccc23)ccc1F	enzyme activity, inhibitor	0.1 µM	activity vs control	100%
Cn1c2c(c3ccc(Cl)c(Cl)c31)C(C#N)C1(CCNCC1)NC2=O (racemic)	thermal stability, DSF	10 µM	ΔTm	3.3 °C
FC(F)(F)Oc1cccc(-c2cnc3ccc(-c4ccncc4)nn23)c1	enzyme activity, inhibitor, radiometric	5 µM	activity vs control	106%
Nc1nc(NC2CCCCC2)sc1C(=O)c1ccccc1	enzyme activity, inhibitor	10 µM	remaining activity	97%
CN(C)C1CCN(CC#Cc2nn(C3CCCC3)c3nc(NCc4ccccc4)ncc23)C1 (stereo not drawn)	enzyme activity, inhibitor, FRET	1 µM	inhibition	6%
O=C1NC(=O)c2cc(Nc3ccc(F)cc3)c(Nc3ccc(F)cc3)cc21	cell-free assay, inhibitor	0.5 µM	remaining signal	94.5%
CNc1cccc2cc(C(=O)Nc3ccc(C(=O)O)cc3)c(=O)[nH]c12	enzyme activity, inhibitor	10 µM	inhibition	-8.1%
C=CC(=O)Nc1cc(Nc2nccc(Nc3cc(Cl)c(F)cc3C(C)(C)O)n2)c(OC)cc1N1CC[C@@H](N(C)C)C1	enzyme activity, inhibitor	1 µM	inhibition	7%
Cn1cnc(Br)c1C1=CN(c2ncnc3[nH]cnc23)CCS1	enzyme activity, inhibitor, radiometric	50 nM	inhibition	21.5%
Cn1c2c(Cl)c(Cl)ccc2c2cc[nH]c(=O)c21	thermal stability, DSF	10 µM	ΔTm	0.8 °C
COc1cc(Nc2cnc(C#N)c(O[C@H](C)CN(C)C)n2)ncc1-c1cnn(C)c1	enzyme activity, inhibitor, radiometric	1 µM	remaining activity	104%
CN1CC(Oc2cnc(C#N)cc2-c2ccn3nc(NC(=O)C4CC4)cc3c2)C1	enzyme activity, inhibitor	1 µM	inhibition	7%
CCCOc1ccc(OC)c(F)c1C(=O)c1ccc(C(=O)N[C@@H]2CNC[C@H]2NC(=O)c2ccc3[nH]ncc3c2)cc1	enzyme activity, inhibitor	10 µM	remaining activity	1%
Cc1cc(-n2nc(Cc3cc(F)cc(C(F)(F)F)c3)nc2C)ccc1C(N)=O	cell-free assay, competition with immobilised ligand	1 µM	remaining binding	100%
CCCS(=O)(=O)Nc1ccc(F)c(C(=O)c2c[nH]c3ncc(-c4ccc(Cl)cc4)cc23)c1F	enzyme activity, inhibitor	1 µM	inhibition	< 10%
CCN1CCC2(CC1)NC(=O)c1c(c3ccc(Cl)c(Cl)c3n1C)C2C#N (racemic)	thermal stability, DSF	10 µM	ΔTm	1.9 °C
NS(=O)(=O)c1cc(NC(=O)Cc2ccccc2)ccc1Oc1cccc(Cl)c1	cell-free assay, competition with immobilised ligand	1 µM	remaining binding	94%
O=C(CSc1nc2nccnc2c(=O)n1CCc1ccccc1)Nc1nccs1	enzyme activity, inhibitor	10 µM	inhibition	6%

Structure (SMILES)	test	setting	endpoint	value
CC(=O)C1=C(C)N(c2cccc(C(F)(F)F)c2)C(=O)N[C@@H]1c1ccc(C#N)nc1	cell-free assay, competition with immobilised ligand	1 µM	remaining binding	92.3%
Cn1c2c(Cl)c(Cl)ccc2c2cn[nH]c(=O)c21	thermal stability, DSF	10 µM	ΔTm	0.6 °C
Cc1ccc(Nc2nccc(N(C)c3ccc4c(C)n(C)nc4c3)n2)cc1S(N)(=O)=O	enzyme activity, inhibitor	10 µM	inhibition	19%
CN(C)CC#Cc1ccc(OCCCc2sc(N3CCc4cccc(C(=O)Nc5nc6ccccc6s5)c4C3)nc2C(=O)O)c(F)c1	cell-free assay, competition with immobilised ligand	1 µM	remaining binding	89%
C[C@@H](N)[C@H]1CC[C@H](C(=O)Nc2ccncc2)CC1	cell-free assay, inhibitor	0.5 µM	remaining signal	97.8%
CCOC(=O)c1cc2cc(-c3cc(C(=O)NCc4ccc(C(=O)O)cc4)nn3C)ccc2[nH]1	cell-free assay, competition with immobilised ligand	0.1 µM	remaining binding	85%
CCOc1cc(-c2nncn2C)ccc1Nc1ncc2cc(C)nc(NCC(C)(C)C)c2n1	enzyme activity, inhibitor, FRET	1 µM	inhibition	< 15%
Cc1sc(C(=O)NC2COC2)cc1-n1cc(NC(=O)Nc2c(F)cccc2Cl)cn1	enzyme activity, inhibitor	10 µM	remaining activity	94.5%
CCCCN(CCCC)C(=O)CN1C[C@H](c2cc(OC)c3c(c2)OCO3)[C@@H](C(=O)O)[C@@H]1CC(C)(C)CCC	cell-free assay, competition with immobilised ligand	1 µM	remaining binding	100%
COc1cc2ncnc(Nc3ccc(Oc4ccccc4)c(C)c3C)c2cc1OC	enzyme activity, inhibitor	1 µM	inhibition	4%
O=C(Nc1cnn(-c2csc(C(=O)NC3COC3)c2)c1)Nc1ccccc1Cl	enzyme activity, inhibitor	5 µM	remaining activity	99.8%
CC(C)(C)c1nc2c(s1)c1nc(N)ncc1c1ccc(NS(=O)(=O)c3c(F)cccc3F)c(F)c12	enzyme activity, inhibitor, radiometric	1 µM	remaining activity	104%
CS(=O)(=O)N1CCCC(NC(=O)[C@H](CCC2CCCCC2)NC(=O)c2ccc(CNC(=O)c3cnc4ccccn34)cc2)C1 (stereo partly drawn)	cell-free assay, competition with immobilised ligand	0.1 µM	remaining binding	100%
Cn1c2c(c3ccccc31)C(C#N)C(C)(C)NC2=O (stereo not drawn)	thermal stability, DSF	10 µM	ΔTm	0.2 °C
COc1cc(Cl)c(C(=O)N[C@@H](CN[C@H]2CC[C@@H](N)CC2)Cc2ccc(C#N)cc2)cc1-c1ccc(CN[C@H](C)c2ccc(C)cc2)o1	enzyme activity, inhibitor	1 µM	remaining activity	106%
Cn1c(=O)n(-c2ccc(C(C)(C)C#N)cc2)c2c3cc(-c4cnc5ccccc5c4)ccc3ncc21	enzyme activity, inhibitor	10 µM	remaining activity	82%
CN(c1nccc(-c2cnn3ncccc23)n1)C1CC1	cell-free assay	1 µM	remaining signal	100%
O=C(Nc1cccnn1)N1CCC(=Cc2cccc(Oc3ccc(C(F)(F)F)cn3)c2)CC1	cell-free assay, competition with immobilised ligand	1 µM	remaining binding	100%
Cc1cnc(NC2CCOCC2)nc1-n1cnc(C(=O)NC(CN)c2cc(F)cc(Cl)c2)c1 (stereo not drawn)	enzyme activity, inhibitor, radiometric	1 µM	remaining activity	45%
CCN(CC)CCNC(=O)c1c(C)[nH]c(/C=C2\C(=O)Nc3ccc(F)cc32)c1C	enzyme activity, inhibitor	10 µM	inhibition	59%
N#CCCc1ccc2c(c1)-c1[nH]c3ccc([N+](=O)[O-])cc3c1CC(=O)N2	cell-free assay	0.5 µM	remaining signal	87.6%
